# Measured values published in ChEMBL document CHEMBL4321796, “Proteolysis Targeting Chimeras for the Selective Degradation of Mcl-1/Bcl-2 Derived from Nonselective Target Binding Ligands” (J Med Chem, 2019).
# Calls of active or inactive are those of the source. The rule behind the calls is not given here.
# Columns and labels:
# [1] = biological target: Induced myeloid leukemia cell differentiation protein Mcl-1 (Homo sapiens, UniProt Q07820); assay: Inhibition of biotinylated Bim peptide (81 to 106 residues) binding to His-tagged human Mcl-1 expressed in Escherichia coli BL21 (DE3) cells preincubated for 1 hr followed by biotinylated Bim peptide addition measured after 2 hrs by ELISA
# How it was run: (§1)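 Inhibitor serially diluted (100–0.1 µM) from 10 mM DMSO stock, preincubated 1 h with 200 nM His-tagged protein in PBS (final DMSO 4%), then added 2 h to streptavidin plates holding biotin-Bim (plated at 0.09 mg/mL). Incubations at 4 °C. Detection with HRP anti-His, TMB 30 min, H2SO4 stop, A450. IC50 averaged from three independent experiments, with SD.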
# [2] = biological target: Apoptosis regulator Bcl-2 (Homo sapiens, UniProt P10415); assay: Inhibition of biotinylated Bim peptide (81 to 106 residues) binding to His-tagged human Bcl-2 expressed in Escherichia coli BL21 (DE3) cells preincubated for 1 hr followed by biotinylated Bim peptide addition measured after 2 hrs by ELISA; how it was run: as §1
# [3] = biological target: T1, Protein cereblon/Induced myeloid leukemia cell differentiation protein Mcl-1 (Homo sapiens, UniProt Q07820+Q96SW2); assay: Induction of CRBN-mediated Mcl-1 degradation in human HeLa cells assessed as relative abundance at 10 uM after 12 hrs by Western blot analysis (reference value: 1); format: cell-based
# [4] = biological target: T2, Protein cereblon/Apoptosis regulator Bcl-2 (Homo sapiens, UniProt P10415+Q96SW2); assay: Induction of CRBN-mediated Bcl-2 degradation in human HeLa cells assessed as relative abundance at 10 uM after 12 hrs by Western blot analysis (reference value: 1); format: cell-based
# [5] = biological target: T1, Protein cereblon/Induced myeloid leukemia cell differentiation protein Mcl-1; assay: Induction of CRBN-mediated Mcl-1 degradation in human HeLa cells at 10 uM after 12 hrs by Western blot analysis relative to control; format: cell-based
# [6] = biological target: T2, Protein cereblon/Apoptosis regulator Bcl-2; assay: Induction of CRBN-mediated Bcl-2 degradation in human HeLa cells at 10 uM after 12 hrs by Western blot analysis relative to control; format: cell-based
# [7] = biological target: T1, Protein cereblon/Induced myeloid leukemia cell differentiation protein Mcl-1; assay: Induction of CRBN-mediated Mcl-1 degradation in human HeLa cells assessed as Mcl-1 level at 10 uM after 12 hrs by Western blot analysis; format: cell-based
# [8] = biological target: T2, Protein cereblon/Apoptosis regulator Bcl-2; assay: Induction of CRBN-mediated Bcl-2 degradation in human HeLa cells assessed as reduction in Bcl-2 level at 10 uM after 12 hrs by Western blot analysis; format: cell-based
# [9] = system: NCI-H23; assay: Cytotoxicity against human H23 cells incubated for 24 hrs by CCK8 assay; format: functional, cell-based
# How it was run: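 H23 cells seeded at 4 × 10^4 per mL in RPMI with 10% FBS, L-glutamine and pen/strep. Treated 24 h at various concentrations or with DMSO vehicle (0.05%). Viability read by CCK8 and normalized against cell-free background and untreated cultures; mean ± s.e.m., n=3.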
# [10] = biological target: T1, Protein cereblon/Induced myeloid leukemia cell differentiation protein Mcl-1; assay: Induction of CRBN-mediated Mcl-1 degradation in human HeLa cells assessed as relative abundance at 1 uM after 12 hrs by Western blot analysis (reference value: 1); format: cell-based
# [11] = biological target: T2, Protein cereblon/Apoptosis regulator Bcl-2; assay: Induction of CRBN-mediated Bcl-2 degradation in human HeLa cells assessed as relative abundance at 1 uM after 12 hrs by Western blot analysis (reference value: 1); format: cell-based
# [12] = biological target: T1, Protein cereblon/Induced myeloid leukemia cell differentiation protein Mcl-1; assay: Induction of CRBN-mediated Mcl-1 degradation in human HeLa cells assessed as formation of ubiquitin adducts of Mcl-1 at 1 to 10 uM after 12 hrs by Western blot analysis; format: cell-based
# [13] = biological target: T1, Protein cereblon/Induced myeloid leukemia cell differentiation protein Mcl-1; assay: Protac activity at CRBN/Mcl-1 in human HeLa cell lysates assessed as ternary complex formation by Western blot analysis based pull-down assay; format: subcellular; details: Lysate
# How it was run: (§2)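 HeLa lysate (25×10^6 cells, 1% Triton X-100 IP buffer), 1 mg total protein, incubated overnight with 1 µg CRBN antibody across a compound concentration gradient. Capture on protein A+G agarose, three Triton washes, boiled in loading buffer. Mcl-1, Bcl-2 and CRBN detected by immunoblotting. n=3 independent samples.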
# [14] = biological target: T2, Protein cereblon/Apoptosis regulator Bcl-2; assay: Protac activity at CRBN/Bcl-2 in human HeLa cell lysates assessed as ternary complex formation by Western blot analysis based pull-down assay; format: subcellular; details: Lysate; how it was run: as §2
# Chain of Induced myeloid leukemia cell differentiation protein Mcl-1 (Q07820 whole entry, the tested form may be a part): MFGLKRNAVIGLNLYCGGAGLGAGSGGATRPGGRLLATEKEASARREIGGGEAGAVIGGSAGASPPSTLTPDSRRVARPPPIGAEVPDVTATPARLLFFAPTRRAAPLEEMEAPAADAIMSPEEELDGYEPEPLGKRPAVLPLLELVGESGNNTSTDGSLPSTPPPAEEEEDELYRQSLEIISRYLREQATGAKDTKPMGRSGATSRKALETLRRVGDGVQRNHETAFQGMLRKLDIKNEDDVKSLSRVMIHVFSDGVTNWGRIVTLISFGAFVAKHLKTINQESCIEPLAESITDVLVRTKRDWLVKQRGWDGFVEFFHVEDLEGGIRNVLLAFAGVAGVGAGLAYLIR
# T1 sequence (Q07820 whole entry, looked up): as the sequence (Q07820 whole entry, the tested form may be a part) above
# T1 sequence (Q96SW2 whole entry, looked up): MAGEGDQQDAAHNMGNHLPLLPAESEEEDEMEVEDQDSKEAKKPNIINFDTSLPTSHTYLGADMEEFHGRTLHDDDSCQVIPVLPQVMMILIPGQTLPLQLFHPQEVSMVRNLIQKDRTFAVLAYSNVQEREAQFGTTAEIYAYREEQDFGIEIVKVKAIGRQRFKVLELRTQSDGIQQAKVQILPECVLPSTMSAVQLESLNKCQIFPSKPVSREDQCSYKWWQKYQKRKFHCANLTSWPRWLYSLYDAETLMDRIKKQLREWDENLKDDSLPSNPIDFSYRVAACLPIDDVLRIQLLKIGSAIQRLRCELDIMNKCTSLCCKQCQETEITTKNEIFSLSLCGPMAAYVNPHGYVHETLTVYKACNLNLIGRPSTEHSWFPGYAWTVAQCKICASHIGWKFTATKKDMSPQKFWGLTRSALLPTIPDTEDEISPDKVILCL
# Chain of Apoptosis regulator Bcl-2 (P10415 whole entry, the tested form may be a part): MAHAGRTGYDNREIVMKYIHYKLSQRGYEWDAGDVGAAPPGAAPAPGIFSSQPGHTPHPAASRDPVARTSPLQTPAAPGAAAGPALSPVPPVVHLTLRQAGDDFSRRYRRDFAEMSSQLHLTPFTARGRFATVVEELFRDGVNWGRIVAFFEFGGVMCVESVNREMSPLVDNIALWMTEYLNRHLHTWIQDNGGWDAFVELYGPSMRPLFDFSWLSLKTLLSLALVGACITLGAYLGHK
# T2 sequence (P10415 whole entry, looked up): as the sequence (P10415 whole entry, the tested form may be a part) above
# T2 sequence (Q96SW2 whole entry, looked up): as the sequence (Q96SW2 whole entry, looked up) above
IC50 [1],IC50 [2],fold change (FC) [3],fold change (FC) [4],Activity [5],Activity [6],Activity [7],Activity [8],fold change (FC) [10],fold change (FC) [11],Activity [12],Activity [13],Activity [14],SMILES,Activity [9]
2.03 µM,2.31 µM,1,1,inactive,inactive,inactive,inactive,,,,,,N#CC1=C(C#N)c2ccc(Sc3ccc(Br)cc3)c3cccc(c23)C1=O,
4.45 µM,3.18 µM,1,1,inactive,inactive,inactive,inactive,,,,,,CC(C)(C)c1ccc(C(=O)NCCN2C(=O)c3cccc4c(Sc5ccc(Br)cc5)ccc(c34)C2=O)cc1,Active
,,,,,,,,,,,,,Cc1nn(C)c(COc2ccc(N3CCN(S(=O)(=O)N(C)C)CC3)cc2)c1-c1cccc2c(CCCOc3cccc4ccccc34)c(C(=O)O)n(CCN3CCOCC3)c12,Active
9.95 µM,9.71 µM,0.8,1,< 20%,< 20%,,,0.9,1,,,,N#CC1=C(NCCC(=O)NCCCCNc2cccc3c2C(=O)N(C2CCC(=O)NC2=O)C3=O)c2ccc(Sc3ccc(Br)cc3)c3cccc(c23)C1=O (stereo not given),
7.89 µM,15.2 µM,1,1,,,,,1,1,,,,O=C(CCCCC(=O)NCCN1C(=O)c2cccc3c(Sc4ccc(Br)cc4)ccc(c23)C1=O)NCCNc1cccc2c1C(=O)N(C1CCC(=O)NC1=O)C2=O (stereo not given),
3.46 µM,4.52 µM,,,,,,,,,,,,COC(=O)CCNC1=C(C#N)C(=O)c2cccc3c(Sc4ccc(Br)cc4)ccc1c23,
16 µM,11.6 µM,1.5,1,< 20%,< 20%,,,1.2,1.1,inactive,,,N#CC1=C(NCCC(=O)NCCCCCC(=O)NCCCCCCNc2cccc3c2C(=O)N(C2CCC(=O)NC2=O)C3=O)c2ccc(Sc3ccc(Br)cc3)c3cccc(c23)C1=O (stereo not given),
10.6 µM,10.5 µM,1,1,< 20%,< 20%,,,1,1,,,,N#CC1=C(NCCC(=O)NCCNc2cccc3c2C(=O)N(C2CCC(=O)NC2=O)C3=O)c2ccc(Sc3ccc(Br)cc3)c3cccc(c23)C1=O (stereo not given),
5.95 µM,4.78 µM,,,,,,,,,,,,COC(=O)CCCCC(=O)NCCN1C(=O)c2cccc3c(Sc4ccc(Br)cc4)ccc(c23)C1=O,
15.1 µM,13.5 µM,0.9,0.9,,,,,1,1,,,,O=C(CCCCCNc1cccc2c1C(=O)N(C1CCC(=O)NC1=O)C2=O)NCCCCCCNC(=O)CCCCC(=O)NCCN1C(=O)c2cccc3c(Sc4ccc(Br)cc4)ccc(c23)C1=O (stereo not given),
1.51 µM,10 µM,0.9,1,,,,,1,1,,,,O=C(CCCCC(=O)NCCN1C(=O)c2cccc3c(Sc4ccc(Br)cc4)ccc(c23)C1=O)NCCCCNc1cccc2c1C(=O)N(C1CCC(=O)NC1=O)C2=O (stereo not given),
2.29 µM,2.24 µM,2.2,1,< 20%,< 20%,,,1.8,1,inactive,,,N#CC1=C(NCCC(=O)NCCOCCOCCNc2cccc3c2C(=O)N(C2CCC(=O)NC2=O)C3=O)c2ccc(Sc3ccc(Br)cc3)c3cccc(c23)C1=O (stereo not given),
7.65 µM,1.94 µM,0.8,1.1,< 20%,< 20%,,,0.9,1,,inactive,inactive,N#CC1=C(NCCC(=O)NCCCCCCNc2cccc3c2C(=O)N(C2CCC(=O)NC2=O)C3=O)c2ccc(Sc3ccc(Br)cc3)c3cccc(c23)C1=O (stereo not given),
5.4 µM,7.66 µM,1,0.9,,,,,1,0.9,,,,O=C(CCCCC(=O)NCCN1C(=O)c2cccc3c(Sc4ccc(Br)cc4)ccc(c23)C1=O)NCCCCCCCCNc1cccc2c1C(=O)N(C1CCC(=O)NC1=O)C2=O (stereo not given),
